Source: PubChem BioAssay (The Scripps Research Institute Molecular Screening Center)
The list is not random: actives were taken first. Their share in the collection is about 2.5%.
HTRA1 inh: inhibitors of human serine peptidase HTRA1; recombinant HTRA1, FP-rhodamine activity-based probe, fluorescence polarization; inhibition, % at 5.96 µM; actives 0.5% (n = 340,000); Q92743; in the data active = inhibition above about 36%
SIAE primary: human SIAE inhibition, primary screen; Q9HAT2; SIAE FP-Rh probe binding, fluorescence polarization; inhibition, % at 9.66 µM; actives 0.69% (n = 370,000);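 active = inhibition above a cutoff: mean of compounds within the control limits plus 3 SD of those, cut at about 17% in these data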
TCR-CD3 inh: blocks the human TCR-CD3 interaction | TAMRA-labeled TCR probe fluorescence, biochemical | inhibition, % at 9.4 µM | actives 0.37% (n = 360,000); in the data active = inhibition above about 19%;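 also: recombinant mutant TCR 2C K166C tagged with TAMRA read by polarization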
rCAG binder: molecules binding r(CAG) RNA repeats; r(CAG) RNA repeat, TO-PRO-1 dye displacement fluorescence; actives 1.3% (n = 370,000); inhibition, % at 3 µM;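 active = inhibition above the plate cutoff, the mean of all test compounds on that plate plus 3 SD, cut at about 35% in these data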;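 also: higher means more dye released from RNA so lower well fluorescence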
mABHD4 FP: inhibitors of mouse ABHD4; Q8VD66; purified mABHD4, FP-Rh probe fluorescence polarization; inhibition, % at 8.92 µM; actives 0.54% (n = 370,000); AID 720543;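 active = inhibition exceeding the mean over every tested compound plus 3 SD, cut at about 30% in these data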
Target sequence (Q8VD66 whole entry, looked up): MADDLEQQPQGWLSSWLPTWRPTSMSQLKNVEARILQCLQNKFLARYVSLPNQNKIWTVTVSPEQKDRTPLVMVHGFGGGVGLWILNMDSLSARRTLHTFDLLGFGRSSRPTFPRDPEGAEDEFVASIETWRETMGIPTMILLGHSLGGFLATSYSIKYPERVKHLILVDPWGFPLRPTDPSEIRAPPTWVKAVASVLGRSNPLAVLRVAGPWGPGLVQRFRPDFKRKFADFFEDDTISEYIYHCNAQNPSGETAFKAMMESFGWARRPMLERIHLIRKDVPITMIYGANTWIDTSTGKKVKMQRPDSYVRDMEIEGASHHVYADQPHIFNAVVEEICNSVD
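Assay system: mABHD4 protein; medium: HEPES pH 7.0, NaCl, Pluronic buffer; dosing: 8.92 µM, single dose; schedule: 45 min + 60 min at 25 °C; signal: FP readout, ex 525 nm / em 598 nm; read-out: normalized percent inhibition of probe labeling; repeats: single replicate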
ABHD4 confirm: ABHD4 (mouse) inhibition, FP confirmation; actives 55% (n = 1,800); inhibition, % at 8.92 µM; purified mABHD4, FP-Rh probe fluorescence polarization; AID 720658; shares compounds with mABHD4 FP;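 active = mean inhibition across replicates above the hit cutoff set in the primary screen, cut at about 30% in these data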
Numbers stand for hits; . = inactive; / = no result shown; + = active, no number.

SMILES	HTRA1 inh	SIAE primary	TCR-CD3 inh	rCAG binder	mABHD4 FP	ABHD4 confirm
COc1cc(Cl)ccc1OCc1cc(C(=O)N2C[C@]3(C)C[C@H]2CC(C)(C)C3)no1	.	.	.	.	32.4	.
O=S1(=O)c2ccc(N3CCCC3)cc2Oc2ccccc2CN1Cc1cn(Cc2cccc(F)c2)nn1	/	.	/	.	.	/
Clc1ccc(OCc2nn3c(-c4ccncc4)nnc3s2)cc1	.	.	.	.	.	/
Oc1csc(Cc2nc(-c3ccccc3F)cs2)n1	.	.	.	.	.	/
CCN(CC)c1ccc(C=NNC(=O)Cc2cc(=O)[nH][nH]2)c(O)c1	/	.	/	.	33	.
CCn1nc(NC(=O)C(C)(C)C)c2cc3cccc(C)c3nc21	.	.	.	.	.	/
c1ccc2c(-c3ccc(OCCN4CCCCC4)cc3)c(-c3ccsc3)sc2c1	.	.	.	.	40	.
COCC(=O)N1CCC(Oc2ccc(C(=O)NC3CCOC(C)(C)C3)cc2)CC1 (centres undefined)	.	.	.	.	.	/
COC(=O)c1c(C)oc2ccc(N(C(C)=O)S(=O)(=O)c3ccccc3)cc12	.	.	.	.	.	/
COc1cc(OC)c(CN2CCC(Cc3ccccc3)CC2)cc1Br	.	.	.	.	.	/
CCOc1ccc(N2C(=O)C(Cl)=C(Nc3ccccc3O)C2=O)cc1	.	.	.	.	34.2	.
O=[N+]([O-])c1ccc(C=NNc2ccc(S(=O)(=O)O)cc2)cc1	.	.	.	.	33.4	50.2
CC(=O)C1CCC2C3CC=C4CC(SC(=N)N)CCC4(C)C3CCC12C (centres undefined)	.	.	.	.	46	38
Cc1ccc(C)c(-c2cc(C(=O)Nc3nccs3)c3ccccc3n2)c1	.	.	.	.	.	/
COc1cccc(CNc2cccc3cccnc23)c1O	.	.	.	.	34	.
N#Cc1ccccc1S(=O)(=O)N1CCN(CC(O)CN2CCOCC2)CC1 (centres undefined)	.	.	.	.	38	.
Nc1c(Cl)ncnc1N/N=C/c1ccccn1	/	.	.	.	54.2	53.8
Cc1csc(NC(=O)c2cccc(Cn3nc(C)c(Br)c3C)c2)n1	.	.	.	.	50	.
CCC(=O)c1ccc(N2CCN(C(=O)COc3ccc(F)cc3)CC2)c(F)c1	.	.	.	.	.	/
CC(=O)C1=C(C)NC2=C(C(=O)c3ccccc32)C1c1ccccc1 (centres undefined)	.	.	.	.	41	83
Cc1ccc(S(=O)(=O)N/N=C/c2cc(Br)ccc2O)cc1	.	.	.	.	.	/
O=C(O)CSc1cc(NS(=O)(=O)c2cccc([N+](=O)[O-])c2)c2ccccc2c1O	.	.	.	.	41	34
CC(=O)N1N=C(c2cccc(O)c2)CC1c1cccs1 (centres undefined)	.	.	.	.	35.6	.
Oc1cc2c(cc1O)C1c3ccc(O)c(O)c3OCC1(O)C2 (centres undefined)	.	.	132	.	30	.
Cc1ccc(S(=O)(=O)Nc2nc3ccc(N)cc3s2)cc1	.	.	.	.	49	.
SMILES	HTRA1 inh	SIAE primary	TCR-CD3 inh	rCAG binder	mABHD4 FP	ABHD4 confirm
O=C(CNc1cccc2ccccc12)N/N=C/c1ccc(C(=O)O)cc1	.	.	.	.	30	.
CCc1ccc(S(=O)(=O)Nc2ccc(O)c3ccccc23)cc1	.	.	.	.	.	/
C[C@H]1CN([C@@H](C)CO)C(=O)CCCn2nncc2CO[C@@H]1CN(C)C(=O)Nc1cccc2ccccc12	.	.	.	.	.	/
COc1ccccc1NC1=C(Cl)C(=O)N(c2ccccc2)C1=O	.	.	.	.	.	/
CCn1cnc2cc(NCc3cccc(OC)c3O)ccc21	.	.	.	.	+	.
NNc1nc2c(Cl)ccc(Cl)c2s1	.	.	.	.	38.5	47.9
N#C/C(=C(/O)c1ccc(-c2cccc([N+](=O)[O-])c2)o1)c1nc2ccccc2s1	.	.	.	.	31.2	56.0
CCn1c(C)nc2cc(C(=O)N/N=C/c3ccc(O)c(O)c3O)ccc21	.	.	65.6	.	35.2	44.4
Cc1cc(C)c2c(=O)n3c(nc2c1)C(Cc1ccccc1)NC(=O)c1cc2ccccc2cc1-3 (centres undefined)	.	.	.	.	.	/
CC(=O)Oc1ccc2c(=O)c(Oc3ccccc3)c(C)oc2c1OC(C)=O	.	.	.	.	41.9	.
COc1ccc(OCC(=O)Nc2nc3ccccc3[nH]2)cc1	.	.	.	.	39.3	39.0
CCOc1cc(/C=C2\SC(=O)N(CC(=O)Nc3ccccc3F)C2=O)cc([N+](=O)[O-])c1O	.	.	.	.	.	/
O=C(N/N=C1\C/C(=N\NC(=O)c2ccncc2)c2ccccc21)c1ccncc1	.	.	.	.	38.5	.
CCN(C(=O)c1ccc(S(C)(=O)=O)cc1)C12CC3CC(CC(C3)C1)C2	.	.	.	.	93.0	.
COC(=O)[C@@H](Cc1c[nH]c2ccccc12)NCc1ccc(B(O)O)cc1	.	.	.	.	71.8	64.4
Cc1ccc2c(CC(=O)NCC(=O)Nc3c(C)cccc3C)coc2c1	.	.	.	.	.	/
CCOc1ccc(/C=C(\C(=O)O)c2ccc(S(=O)(=O)N3CCOCC3)s2)cc1OC	.	.	.	.	.	/
COc1ccccc1NS(=O)(=O)c1ccc(N/N=C/C=C/c2ccccc2[N+](=O)[O-])c([N+](=O)[O-])c1	.	.	.	.	.	/
COC(=O)c1ccc(CSc2nc3c(cnn3-c3ccc(F)cc3)c(=O)[nH]2)o1	.	/	/	/	/	/
O=c1ccc2cc(O)c(O)cc2o1	.	.	.	.	50.2	.
Nc1c(O)ccc2c1C(=O)c1ccccc1C2=O	/	.	.	.	44.8	47.2
CCOc1ccc(C(=O)Nc2nc3ccccc3[nH]2)cc1OCC	.	.	.	.	35	40
COc1cc(OC)cc(C(=O)Nc2nc3ccccc3[nH]2)c1	.	.	.	.	36	31
Cc1ccc(COc2coc(CN3CCN(C(=O)c4ccco4)CC3)cc2=O)cc1	.	.	.	.	.	/
COc1ccc(COC[B-](F)(F)F)cc1	.	.	.	.	44	.
CN(CC(=O)NCc1ccc(F)cc1)S(=O)(=O)c1ccc2c(c1)n(C)c(=O)c(=O)n2C	.	.	.	.	.	/
CC1=C(C#N)C(=O)NC(C)(C)C1	.	.	.	.	.	/
Cc1[nH]c2ccccc2c1C1=CC(=O)C=CC1=O	.	.	.	.	78	81
COc1cc(C2NCC(c3ccc(Cl)cc3Cl)c3c2[nH]c2ccccc32)cc(OC)c1OC (centres undefined)	.	.	.	.	43.6	58.8
S=c1nc2c(n[nH]1)c1ccccc1n2CCc1ccccc1	.	.	.	.	.	/
